Laboratory results published in ChEMBL document CHEMBL1128719, “The synthesis, structure-activity, and structure-side effect relationships of a series of 8-alkoxy- and 5-amino-8-alkoxyquinolone antibacterial agents” (J Med Chem, 1995).
In brackets after ≈: the same amount, converted by molar mass.

Assays:
[1] = system: Klebsiella pneumoniae; assay: In vitro antibacterial activity was tested for Klebsiella pneumoniae MGH-2; format: functional
Outline: (§1)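 Microtitration (microdilution) MIC determination in μg/mL against a panel of Gram-positive, Gram-negative and anaerobic organisms. Values come from duplicate or triplicate experiments and are stated accurate to ±50%.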

[2] = system: Streptococcus pyogenes; assay: In vitro antibacterial activity was tested for Streptococcus pyogenes C203; format: functional; outline: as §1
[3] = system: Escherichia coli; assay: In vitro antibacterial activity was tested for Escherichia coli H560; format: functional; outline: as §1
[4] = system: Bacteroides fragilis; assay: In vitro antibacterial activity against Bacteroides fragilis BFA; format: functional; outline: as §1
[5] = system: Staphylococcus aureus; assay: In vitro antibacterial activity was tested for Staphylococcus aureus UC-76; format: functional; outline: as §1
[6] = system: Providencia rettgeri; assay: In vitro antibacterial activity was tested for Providencia rettgeri H1771; format: functional; outline: as §1
[7] = system: Enterobacter cloacae; assay: In vitro antibacterial activity was tested for Enterobacter cloacae HA2646; format: functional
[8] = system: Streptococcus pneumoniae; assay: In vitro antibacterial activity was tested for Streptococcus pneumoniae SV-1; format: functional; outline: as §1
[9] = system: Clostridium perfringens; assay: In vitro antibacterial activity against Clostridium perfringens CP 3-1; format: functional
[10] = system: Escherichia coli; assay: In vitro antibacterial activity was tested for Escherichia coli Vogel; format: functional; outline: as §1
[11] = system: Staphylococcus aureus; assay: In vitro antibacterial activity was tested for Staphylococcus aureus H228; format: functional; outline: as §1
[12] = system: Pseudomonas aeruginosa; assay: In vitro antibacterial activity was tested for Pseudomonas aeruginosa UI-18; format: functional; outline: as §1
[13] = system: Peptoniphilus asaccharolyticus; assay: In vitro antibacterial activity was tested for Pepto asac PA 3-1; format: functional; outline: as §1
[14] = system: Cutibacterium acnes; assay: In vitro antibacterial activity was tested for Propion acnes PA5-1; format: functional; outline: as §1
[15] = system: Enterococcus faecalis; assay: In vitro antibacterial activity was tested for Streptococcus faecalis MGH-2; format: functional; outline: as §1
[16] = system: Clostridioides difficile; assay: In vitro antibacterial activity was tested for Clostridium diff CD1-1; format: functional
[17] = system: V79; assay: Clonogenic cytotoxicity against Chinese hamster V-79 cells; format: functional, cell-based; details: Cricetulus griseus

| SMILES | MIC [1] [µg/mL] | MIC [2] [µg/mL] | MIC [3] [µg/mL] | MIC [4] [µg/mL] | MIC [5] [µg/mL] | MIC [6] [µg/mL] | MIC [7] [µg/mL] | MIC [8] [µg/mL] | MIC [9] [µg/mL] | MIC [10] [µg/mL] | MIC [11] [µg/mL] | MIC [12] [µg/mL] | MIC [13] [µg/mL] | MIC [14] [µg/mL] | MIC [15] [µg/mL] | MIC [16] [µg/mL] | IC50 [17] [µg/mL] |
| --- | --- | --- | --- | --- | --- | --- | --- | --- | --- | --- | --- | --- | --- | --- | --- | --- | --- |
| COc1c(N2CCCC(N)C2)c(F)cc2c(=O)c(C(=O)O)cn(C3CC3)c12 (stereo unspecified) | 0.2 (≈ 0.533 µM) | 0.013 (≈ 0.0346 µM) | 0.05 (≈ 0.133 µM) | 0.4 (≈ 1.07 µM) | 0.006 (≈ 0.016 µM) | 0.4 (≈ 1.07 µM) | 0.1 (≈ 0.266 µM) | 0.013 (≈ 0.0346 µM) | 0.4 (≈ 1.07 µM) | 0.1 (≈ 0.266 µM) | 0.05 (≈ 0.133 µM) | 1.6 (≈ 4.26 µM) | 0.8 (≈ 2.13 µM) | 0.2 (≈ 0.533 µM) | 0.025 (≈ 0.0666 µM) | 0.8 (≈ 2.13 µM) |  |
| CCOc1c(N2CCCC(N)C2)c(F)cc2c(=O)c(C(=O)O)cn(C3CC3)c12 (stereo unspecified) | 0.4 (≈ 1.03 µM) | 0.2 (≈ 0.514 µM) | 0.2 (≈ 0.514 µM) |  | 0.025 (≈ 0.0642 µM) | 0.8 (≈ 2.05 µM) | 0.4 (≈ 1.03 µM) | 0.2 (≈ 0.514 µM) |  | 0.2 (≈ 0.514 µM) | 0.1 (≈ 0.257 µM) | 3.1 (≈ 7.96 µM) |  |  | 0.2 (≈ 0.514 µM) |  | 210 (≈ 539 µM) |
| COc1c(N2CCC(C)(CN)C2)c(F)c(N)c2c(=O)c(C(=O)O)cn(C3CC3)c12 (stereo unspecified) | 0.2 (≈ 0.495 µM) | 0.025 (≈ 0.0618 µM) | 0.05 (≈ 0.124 µM) | 1.6 (≈ 3.96 µM) | 0.006 (≈ 0.0148 µM) | 0.8 (≈ 1.98 µM) | 0.1 (≈ 0.247 µM) | 0.013 (≈ 0.0321 µM) | 0.8 (≈ 1.98 µM) | 0.1 (≈ 0.247 µM) | 0.025 (≈ 0.0618 µM) | 3.1 (≈ 7.66 µM) | 0.8 (≈ 1.98 µM) | 1.6 (≈ 3.96 µM) | 0.05 (≈ 0.124 µM) | 1.6 (≈ 3.96 µM) | 140 (≈ 346 µM) |
| CCOc1c(N2CCNC(C)C2)c(F)cc2c(=O)c(C(=O)O)cn(C3CC3)c12 (stereo unspecified) | 0.2 (≈ 0.514 µM) | 0.2 (≈ 0.514 µM) | 0.05 (≈ 0.128 µM) | 3.1 (≈ 7.96 µM) | 0.05 (≈ 0.128 µM) | 0.4 (≈ 1.03 µM) | 0.1 (≈ 0.257 µM) | 0.05 (≈ 0.128 µM) | 0.8 (≈ 2.05 µM) | 0.1 (≈ 0.257 µM) | 0.2 (≈ 0.514 µM) | 3.1 (≈ 7.96 µM) | 1.6 (≈ 4.11 µM) | 3.1 (≈ 7.96 µM) | 0.2 (≈ 0.514 µM) | 6.3 (≈ 16.2 µM) |  |
| CCOc1c(N2CCC(C)(CN)C2)c(F)c(N)c2c(=O)c(C(=O)O)cn(C3CC3)c12 (stereo unspecified) | 0.8 (≈ 1.91 µM) | 0.1 (≈ 0.239 µM) | 0.1 (≈ 0.239 µM) | 3.1 (≈ 7.41 µM) | 0.025 (≈ 0.0597 µM) | 1.6 (≈ 3.82 µM) | 0.4 (≈ 0.956 µM) | 0.05 (≈ 0.119 µM) | 0.4 (≈ 0.956 µM) | 0.2 (≈ 0.478 µM) | 0.1 (≈ 0.239 µM) | 3.1 (≈ 7.41 µM) | 0.8 (≈ 1.91 µM) | 3.1 (≈ 7.41 µM) | 0.1 (≈ 0.239 µM) | 6.3 (≈ 15.1 µM) |  |
| COc1c(N2CCC(CN)C2)c(F)cc2c(=O)c(C(=O)O)cn(C3CC3)c12 (stereo unspecified) | 0.1 (≈ 0.266 µM) | 0.003 (≈ 0.00799 µM) | 0.025 (≈ 0.0666 µM) | 0.2 (≈ 0.533 µM) | 0.003 (≈ 0.00799 µM) | 0.1 (≈ 0.266 µM) | 0.05 (≈ 0.133 µM) | 0.003 (≈ 0.00799 µM) | 0.1 (≈ 0.266 µM) | 0.05 (≈ 0.133 µM) | 0.025 (≈ 0.0666 µM) | 0.8 (≈ 2.13 µM) | 0.2 (≈ 0.533 µM) | 0.2 (≈ 0.533 µM) | 0.013 (≈ 0.0346 µM) | 0.2 (≈ 0.533 µM) |  |
| COc1c(N2CCN(C)CC2)c(F)cc2c(=O)c(C(=O)O)cn(C3CC3)c12 | 0.2 (≈ 0.533 µM) | 0.1 (≈ 0.266 µM) | 0.1 (≈ 0.266 µM) | 0.2 (≈ 0.533 µM) | 0.05 (≈ 0.133 µM) | 0.4 (≈ 1.07 µM) | 0.1 (≈ 0.266 µM) | 0.1 (≈ 0.266 µM) | 0.2 (≈ 0.533 µM) | 0.1 (≈ 0.266 µM) | 0.1 (≈ 0.266 µM) | 0.8 (≈ 2.13 µM) | 1.6 (≈ 4.26 µM) | 0.4 (≈ 1.07 µM) | 0.2 (≈ 0.533 µM) | 0.8 (≈ 2.13 µM) |  |
| CCNCC1CCN(c2c(F)cc3c(=O)c(C(=O)O)cn(C4CC4)c3c2OC)C1 (stereo unspecified) | 0.2 (≈ 0.496 µM) | 0.013 (≈ 0.0322 µM) | 0.05 (≈ 0.124 µM) | 0.4 (≈ 0.991 µM) | 0.006 (≈ 0.0149 µM) | 0.4 (≈ 0.991 µM) | 0.1 (≈ 0.248 µM) | 0.013 (≈ 0.0322 µM) | 0.05 (≈ 0.124 µM) | 0.1 (≈ 0.248 µM) | 0.025 (≈ 0.062 µM) | 1.6 (≈ 3.97 µM) | 0.2 (≈ 0.496 µM) | 0.4 (≈ 0.991 µM) | 0.025 (≈ 0.062 µM) | 0.2 (≈ 0.496 µM) |  |
| CCOc1c(N2CCCC(N)C2)c(F)c(N)c2c(=O)c(C(=O)O)cn(C3CC3)c12 (stereo unspecified) | 0.4 (≈ 0.989 µM) | 0.05 (≈ 0.124 µM) | 0.1 (≈ 0.247 µM) | 3.1 (≈ 7.66 µM) | 0.013 (≈ 0.0321 µM) | 0.8 (≈ 1.98 µM) | 0.2 (≈ 0.495 µM) | 0.025 (≈ 0.0618 µM) | 0.4 (≈ 0.989 µM) | 0.2 (≈ 0.495 µM) | 0.05 (≈ 0.124 µM) | 3.1 (≈ 7.66 µM) | 0.8 (≈ 1.98 µM) | 3.1 (≈ 7.66 µM) | 0.1 (≈ 0.247 µM) | 6.3 (≈ 15.6 µM) |  |
